Source: paper PMC7379261 (Journal of Peptide Science, 2020)
In brackets after ≈: the same amount, converted by molar mass. Where a SMILES comes first, the peptide text is derived from it. The star is where a group is joined. hSer(lactone) = O=C1OCC[C@@H]1N*

Tests used:
[1] = system: five pathogenic bacterial strains, including three Gram‐positive and two Gram‐negative strains; test: Antimicrobial assay; assay type: cell-based; settings: read-out: MIC against all pathogenic bacterial strains tested
Summary of the method: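 Broth microdilution MIC of a recombinant test peptide (RP-HPLC purified, >95%). E. coli ATCC 12014, S. aureus ATCC 25923, P. acnes ATCC 6919, P. gingivalis ATCC 33277 and S. mutans ATCC 25175 were grown overnight at 37°C in LB or BHI and diluted in the same medium. Serial peptide dilutions were mixed 1:1 with bacteria (final 5 × 10^4 CFU/mL) and incubated 37°C, 24 h. Ampicillin and magainin-2 were positive controls. Three independent repeats, mean ± SD.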

[2] = system: Staphylococcus aureus strain; assay type: cell-based; settings: aqueous peptide solution (10 μg/mL) heated at 100°C for 60 min, cooled 30 min
Staphylococcus aureus = assay type: cell-based; settings: S. aureus; LB at pH 3.7–8.7
[3] = Degradation assay with resting cell suspensions; assay type: in vitro ADME; settings: resting cell suspension of Staphylococcus aureus ATCC 25923, pH 7
Summary of the method: (§1)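 Resting-cell peptidase assay. Mid-exponential cultures (OD600 = 0.5) were pelleted at 10,000 g, 15 min, 4°C, washed twice and resuspended 20-fold concentrated in 10 mmol/L phosphate buffer, pH 7.0. Test peptide solution (400 μg/mL) was mixed 1:1 with cells (final 10^8 CFU/mL) and incubated at 37°C, sampled at 30 and 60 min (also 4 h for L. plantarum). Read-out was RP-HPLC peptide remaining versus a no-bacteria control; fragments were identified by LC-MS/MS.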

[4] = Degradation assay with resting cell suspensions; assay type: in vitro ADME, Lactobacillus plantarum subsp. plantarum; settings: pH 7
Summary of the method: as §1

Row | MIC [1] | Structure (SMILES) | MIC against S. aureus strain under the conditions of heat treatment [2] | MIC within the limits of pH (3.7–8.7) solutions (Staphylococcus aureus) | metabolised at 1 h, 200 μg/mL [3] | metabolised at 1 h, 200 μg/mL [4]
1 | 5 to 7.5 µg/mL (≈ 14.3 to 21.5 µM) | CC1(C)S[C@@H]2[C@H](NC(=O)[C@H](N)c3ccccc3)C(=O)N2[C@H]1C(=O)O [Ampicillin, ampicillin] | – | – | – | –
2 | – | CC[C@H](C)[C@H](NC(=O)[C@H](Cc1c[nH]c2ccccc12)NC(=O)[C@H](CCC(=O)O)NC(=O)[C@H](CCCCN)NC(=O)[C@@H](NC(=O)[C@H](CCCCN)NC(=O)[C@@H](N)CC(N)=O)C(C)C)C(=O)N[C@@H](CCCCN)C(=O)N[C@@H](Cc1ccc(O)cc1)C(=O)N[C@@H](CC(C)C)C(=O)N[C@@H](CCCCN)C(=O)N[C@@H](CO)C(=O)N[C@@H](CC(C)C)C(=O)N[C@@H](Cc1ccccc1)C(=O)N[C@@H](CO)C(=O)N[C@H]1CCOC1=O [LPcin‐YK3] (H-NKVKEWIKYLKSLFS-{hSer(lactone)}) | 0.62 µg/mL | 0.62 μg/mL | 10.8% | ~79.3%
